Compound activity deposited in PubChem by several laboratories.
HUVEC prolif 384 = human endothelial cell proliferation inhibition | HUVEC proliferation, CellTiter-Glo luminescence, 72 h; stronger effect = lower value | viability, % at 10 µM (by protocol) | hit rate 1.1% among 86,000;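 active = viability at or below 30%; inactive = viability above 30%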;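 note: 100% = median luminescence of DMSO-only cell control wells on each plate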
Cav32 inh = inhibitors of human Cav3.2 T-type calcium channel; AID 449739; hit rate 4% among 100,000; B-score at 10 µM; Cav3.2-expressing cells, Fluo-4 calcium fluorescence FDSS; stronger effect = lower value;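 active = single-dose well whose peak fluorescence ratio is a statistical outlier from its plate by either plate-standardised score or position-corrected B-score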
Lung fibro prol = blocks proliferation of human lung fibroblasts | LL 47 human lung fibroblast viability, ATP luminescence; stronger effect = lower value | viability, % at 10 µM | hit rate 1.1% among 85,000;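 active = viability at or below 50% in the single dose screen; inactive = viability above 50%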;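 note: compound exposure lasted 72 h before the ATP readout; 100% = median luminescence of untreated cell-only wells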
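Benchmarks: Cell-only wells, no compound | Test system: LL 47 human lung fibroblasts, passage 12 or lower | Input: 1,150 cells/well | Measured by: CellTiter-Glo luminescence measuring cellular ATP | Medium: IMEM, 15% FBS supplement | Schedule: Overnight attachment after seeding, then 72 h compound exposure at 37 °C | Doses: Compound addition at 0.1% DMSO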
PTEN del growth = growth suppressors of cells with PTEN tumor suppressor deletion. HCT116 PTEN-null viability, CellTiter-Glo, 60 h; stronger effect = lower value. viability, % at 10 µM. hit rate 1.2% among 140,000. AID 827;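 active = viability at or below a set limit, 4 SD under the median of all tested compounds, cut at about 3.7% in these data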;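 note: PTEN knockout HCT116 line with beta catenin targeted HCT116 as companion control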
bCat KO growth = beta-catenin-lacking colon tumor cell growth suppression; HCT116 beta-catenin knockout viability, CellTiter-Glo, 60 h; stronger effect = lower value; viability, % at 10 µM; hit rate 1.5% among 140,000; AID 818;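 active = viability at or under a set limit, the compound median less 4 SD, cut at about 6% in these data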;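 note: 0% = Hyamine 1622 control at 20 µM and 100% = untreated cell control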
H69AR inhibit = blocks growth of human H69AR lung tumor cells | H69AR lung tumor viability, ATP luminescence, 72 h; stronger effect = lower value | viability, % at 10 µM | hit rate 6% among 85,000;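 active = viability at or below 40%; inactive = viability above 40%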;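 note: multidrug resistant small cell line overexpressing MRP-1 efflux transporter; 100% = mean luminescence of untreated control wells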
An asterisk follows results filed as active; nt = not tested or not shown. Rows were chosen to be rich in hits. Some 7.1% of all compounds tested hit in one or more screens of this group.

SMILES	HUVEC prolif 384	Cav32 inh	Lung fibro prol	PTEN del growth	bCat KO growth	H69AR inhibit
COc1ccc(-c2cc(-c3c(O)c(OC)c4occc4c3OC)[nH]n2)cc1OC	77.7	-0.581	62.8	24.3	20.2	25.8*
COCCNC(=O)c1ccc(-n2c(SCc3cc(F)ccc3F)nc3ccccc3c2=O)cc1	nt	nt	nt	43.0	46.3	nt
CC1=C/C(=N\OS(=O)(=O)c2ccccc2)C(C(C)C)=CC1=O	nt	nt	nt	1.5*	1.5*	nt
COc1ccc(N2C(=O)CC(Sc3nnc(-c4ccccc4)o3)C2=O)cc1 (stereo not drawn)	94.5	-0.413	2.2*	88.8	98.2	1.4*
CC(NS(=O)(=O)c1ccc(CCC(=O)NCc2ccco2)cc1)c1ccccc1 (stereo not drawn)	nt	nt	nt	94.6	86.7	nt
Cc1cc(C(=O)CSc2nnc(-c3ccco3)o2)c(C)n1Cc1ccco1	56.2	0.534	95.7	91.2	103.3	91.4
COc1ccc(C)cc1C(=O)CCC(=O)Nc1ccccc1N1CCOCC1	109.8	-0.236	90.8	1.2*	1.2*	81.2
Cc1cccc(NS(=O)(=O)c2ccc(C3CCCCC3)cc2)n1	113.8	-3.48	96.0	77.7	85.5	101.1
O=C(Nc1cccnc1)c1ccc(COc2ccccc2Br)o1	24.4*	0.00376	59.0	26.5	25.6	44.4
CCc1ccccc1NC(=O)C(CC)Sc1nc2cc3c(cc2c(=O)n1Cc1ccco1)OCO3 (stereo not drawn)	46.1	0.00422	84.8	101.1	102.4	6.3*
CCOc1ccc(-n2c(SCc3nc(-c4ccc(C)cc4)no3)nnc2-c2ccncc2)cc1	68.0	-4.25*	74.9	26.7	16.6	87.2
COc1cc(C2Nc3cccc4cccc(c34)N2)cc(OC)c1O	81.5	nt	106.6	88.7	90.7	18.8*
Cc1ccc2nc(NCc3ccccc3)[nH]c2c1	42.6	-1.06	52.9	21.4	18.6	22.3*
Cc1ccc(NC(=O)C(C)c2ccc([N+](=O)[O-])cc2)cc1Cl (stereo not drawn)	nt	nt	nt	46.2	57.8	nt
O=C(COC(=O)C1c2ccccc2Oc2ccccc21)Nc1ccc2c(c1)OCO2	103.9	-4.27*	102.2	96.5	95.6	96.9
O=C1Nc2cc(Cl)c(Cl)cc2N(O)N1c1ccc(Cl)c(Cl)c1	84.2	-1.59	89.3	92.9	102.5	93.4
Cc1ccc(/C=C/C(=O)c2ccccc(=O)c2O)c(C)c1	nt	nt	nt	5.8	4.2*	nt
CS(=O)(=O)Nc1ccc(C(=O)NCCSC2CCCCC2)cc1	99.3	0.52	105.4	nt	86.4	81.8
COC(=O)c1c(NS(=O)(=O)Cc2ccccc2)sc2c1CCCC2	92.3	-4.19	97.9	100.1	98.0	76.9
CCC1ON(c2ccccc2)C2c3nc4ccccc4n3CC12 (stereo not drawn)	nt	0.834	nt	nt	nt	nt
Cc1cc(O)c(C(C)C)cc1NC(=O)c1ccc(Cl)cc1	nt	-6.28*	nt	91.7	92.3	nt
Cc1ccc(S(=O)(=O)N2CCN(c3ccc(C(=O)N4CCOCC4)cc3[N+](=O)[O-])CC2)cc1	nt	nt	nt	86.6	82.2	nt
Cc1cccc(C)c1NC(=O)C(=O)NCCCN1CCOCC1	nt	nt	nt	101.5	85.8	nt
CC(=O)n1cc([C@H]2C=C(C(=O)N3CCN(Cc4ccccc4)CC3)O[C@@H](OCc3ccc(CO)cc3)C2)c2ccccc21	nt	0.0131	nt	nt	nt	nt
Cc1cc(F)ccc1S(=O)(=O)Nc1ccccc1C(=O)Nc1ccccc1N1CCOCC1	72.3	-5.95*	99.7	77.1	81.4	87.5
SMILES	HUVEC prolif 384	Cav32 inh	Lung fibro prol	PTEN del growth	bCat KO growth	H69AR inhibit
COc1cccc(/C=N/NC(=O)c2nc(-c3ccccc3)cc(-c3ccccc3)n2)c1O	nt	nt	nt	8.1	7.3	nt
CC/C=C\[C@H](O)[C@H](O)C1=C(C)C(=O)[C@]2(O1)C(=O)N[C@@](OC)(C(=O)c1ccccc1)C2O (stereo partly drawn)	nt	0.176	nt	nt	nt	nt
CCOc1ccc(C(=O)Nc2nnc(C)s2)cc1OCC	99.4	0.485	102.1	103.3	92.8	87.7
CCOc1cc(/C=N/NC(=O)Cn2nc([N+](=O)[O-])cc2C)cc(Br)c1OCc1ccccc1C	3.6*	-0.838	5.9*	2.1*	1.5*	0.6*
N#CC1=C(SCC(=O)NC2CC2)NC(=O)C(C#N)C12CCCCC2 (stereo not drawn)	83.6	-0.0382	95.1	101.4	94.9	100.5
Cc1cc(C)cc(NC(=S)NCCN2CCOCC2)c1	nt	0.0252	nt	nt	nt	nt
Cc1cc(C(=O)CN2C(=O)NC(c3ccccc3)(c3ccccc3)C2=O)c(C)n1Cc1ccco1	96.9	-8.6*	100.5	68.1	65.4	94.3
CCOC(=O)C1=C(CSc2nc(CC)c(C)cc2C#N)OC(N)=C(C#N)C1c1ccc(OC)cc1 (stereo not drawn)	89.7	-8.44*	93.4	24.8	9.3	41.5
COc1ccc(C(=O)O/N=C(\N)Cc2ccc(Cl)cc2)cc1OC	nt	-2.65	nt	2.4*	0.9*	nt
